Compound activity deposited in PubChem by The Scripps Research Institute Molecular Screening Center.
OXTR potentiate: potentiators of human oxytocin receptor; activation, % at 3 µM; actives 0.061% (n = 320,000); CHO-OTR cells, Fluo-8 calcium fluorescence, potentiator mode; 0% = oxytocin EC15, 100% = EC100; P30559; AID 2445;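 active = activation above that plate's cutoff, the mean activation of tested compounds plus 3 SD, cut at about 6.6% in these data, passing the limit was not always enough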
Target sequence (P30559 whole entry, looked up): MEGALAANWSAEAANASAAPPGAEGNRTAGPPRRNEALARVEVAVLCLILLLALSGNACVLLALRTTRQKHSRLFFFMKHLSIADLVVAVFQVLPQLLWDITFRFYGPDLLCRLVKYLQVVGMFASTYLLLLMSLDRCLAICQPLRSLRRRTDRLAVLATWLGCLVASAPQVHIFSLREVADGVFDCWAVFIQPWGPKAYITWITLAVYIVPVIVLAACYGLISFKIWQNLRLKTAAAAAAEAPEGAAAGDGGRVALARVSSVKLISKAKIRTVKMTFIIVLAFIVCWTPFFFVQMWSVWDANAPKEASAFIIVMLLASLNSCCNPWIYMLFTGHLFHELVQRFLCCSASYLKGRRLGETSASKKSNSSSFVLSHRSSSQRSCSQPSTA
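Material: human OTR in CHO cells. Compound: 3.0 µM, one dose. Timing: compound 6 min at room temperature before oxytocin, 100 s read. Evaluation: % activation of max/min ratio relative to oxytocin controls. Replication: single well per compound, singlicate. Signal: Fluo-8 calcium dye fluorescence.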
OXTR agonist: agonists of human oxytocin receptor; activation, % at 3 µM; actives 0.32% (n = 320,000); CHO-OTR cells, Fluo-8 calcium fluorescence; normalized: DMSO 0%, oxytocin 100%; P30559;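 active = activation above the mean of all tested compounds plus 3 SD, cutoff set per screening run, cut at about 20% in these data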;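 note: peak over basal fluorescence ratio from a 100 s FLIPR kinetic read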
V1R ag counter: counter-screen for oxytocin receptor agonists: human V1a receptor agonists. CHO-V1R cells, Fluo-8 calcium fluorescence, agonist mode; 0% DMSO, 100% 3 nM vasopressin. P37288. actives 0.25% (n = 320,000). activation, % at 3 µM;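 active = activation above the mean activation of all tested compounds plus 3 SD, per screening run, cut at about 20% in these data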;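 note: signal is peak over basal fluorescence ratio across a 100 second FLIPR read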
TAAR1 agonist: human TAAR1 agonism | Q96RJ0 | CHO RD-HGA16 TAAR1, Fluo-8 calcium fluorescence; vehicle wells 0%, saturating PEA agonist 100% | activation, % at 3 µM | actives 0.99% (n = 360,000) | AID 624467;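 active = activation above the mean activation of all test compounds in the run plus 3 SD, cut at about 38% in these data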
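Signal – calcium-sensitive Fluo-8 signal, excitation 470-495, emission 515-575 nm · System – RD-HGA16 (CHO) cells co-expressing Gα16 and hTAAR1 · Incubation – 17-24 h seeding, 75 min 37 °C dye, 30 min RT · Compound dosing – 3 µM single concentration · Repeats – no replicates (n 1)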
TAAR1 antagonist: human TAAR1 antagonism; Q96RJ0; CHO RD-HGA16 TAAR1, Fluo-8 calcium fluorescence, antagonist; inhibition, % at 3 µM; actives 1.5% (n = 360,000);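 active = inhibition above a per-plate cutoff, the mean inhibition of test compounds on that plate plus 3 SD, cut at about 49% in these data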
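Test system: hTAAR1-expressing CHO RD-HGA16 cells, Gα16-coupled; Probe or stimulus: EC80 β-phenethylamine stimulus; Compound dosing: single nominal final test compound concentration of 3 µM; Timing: 140 s kinetic read after compound, 140 s after agonist; Signal: Fluo-8 calcium-sensitive fluorescence; Measure: % inhibition of agonist calcium response; Controls: DMSO and EC80 PEA controls.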
Each line names hits and unclear results; the compound was inactive in the other large screens. This is a sample that favours compounds with a hit; in the whole collection about 2.3% have one here.

COc1cc(C=C2C(=O)C=CC2=O)ccc1O	TAAR1 agonist 43.3 (no result: OXTR potentiate, OXTR agonist, V1R ag counter)
O=C(NCc1ccncc1)[C@@H]1CCCN1C(=O)[C@H]1CCCN1C(=O)c1cccc(Cl)c1	none (no result: OXTR potentiate, OXTR agonist, V1R ag counter)
O=C(Nc1nc2c(F)cc(F)cc2s1)c1ccco1	none
O=S(=O)(Nc1ccccc1)c1ccc(Oc2ncc(C(F)(F)F)cc2Cl)cc1	OXTR agonist 30, V1R ag counter 22, TAAR1 agonist 37, TAAR1 antagonist 69
O=C(C1CC1)N1CCC(c2nc(-c3ccc(S(=O)(=O)NCC4CCCO4)cc3)no2)CC1 (centres undefined)	none
CC(C)(C)OC(=O)[C@H](Cc1ccccc1)NC(=O)c1nc[nH]c1C(=O)NCC(=O)OCc1ccccc1	none
CCCCOC(=O)c1ccc(NC(=O)C(=O)NCc2cccnc2)cc1	none
COc1cccc(-c2cc(C(=O)Nc3ccc([N+](=O)[O-])cn3)c3ccccc3n2)c1	none
COC(=O)[C@]12CCCCC=C1N(Cc1ccccc1)C(=O)[C@H](CC(=O)N1CCCC1)C2	TAAR1 antagonist 55.7 (no result: OXTR potentiate, OXTR agonist, V1R ag counter)
CCOc1ccc(NC(=O)Cn2nnc(C(=O)NCc3ccco3)c2N)cc1	none
O=C(Nc1cccc([N+](=O)[O-])c1)c1ccc(CSc2ccccc2)cc1	TAAR1 antagonist 52
O=C(c1ccccc1S(=O)(=O)NCc1ccccc1)N1CCCCC1	none
Cc1ccc(N2CC(C(=O)NC3CC3)CC2=O)cc1 (centres undefined)	none
CCC1Nc2ncnc(N3CCc4ccccc4C3)c2N(Cc2ccc(Cl)cc2)C1=O (centres undefined)	TAAR1 agonist 39.6
CCCn1cc(CN2CCC(C(=O)Nc3cccc(-c4cscn4)c3)CC2)c(C)n1	none
COc1cc(OC)cc(C(=O)NNC(=O)c2ccc3ccccc3n2)c1	none (no result: OXTR potentiate, OXTR agonist, V1R ag counter)
COc1ccc(CNC(=O)C(c2ccncc2)N(C(=O)Cc2cccs2)c2cccc(C)c2)cc1 (centres undefined)	none
O=C(Nc1ncc(Cc2ccc(SC(F)F)cc2)s1)c1ccc(OC(F)F)cc1	OXTR agonist 23, V1R ag counter 25, TAAR1 agonist 46
OC(c1ccccc1)(c1ccccc1)C1CCN(CCCOc2ccc3c(c2)CCCC3)CC1	TAAR1 agonist 42 (no result: OXTR potentiate, OXTR agonist, V1R ag counter)
CCCCNC(=O)C[C@@H]1C[C@@]2(C(=O)OC)CCCCC=C2N(Cc2ccco2)C1=O	none (no result: OXTR potentiate, OXTR agonist, V1R ag counter)
CCOc1ccc(-c2c(C(=O)N/N=C/c3ccncc3)nnn2-c2nonc2N)cc1	none
CCN(CC(=O)NCc1cccs1)C(=O)c1cccc(S(=O)(=O)Nc2cccc(C)c2)c1	none
Cc1ccc(CNc2nc(NCc3ccccc3)nc3ccsc23)c(C)c1	TAAR1 antagonist 54 (no result: OXTR potentiate, OXTR agonist, V1R ag counter)
N#CC1=C(N)NC(SCC(=O)c2ccc(Br)cc2)=C(C#N)C12CCCCC2	TAAR1 antagonist 66.1
Cc1[nH]c2ccccc2c1C(=O)COC(=O)c1ccccc1O	TAAR1 antagonist 65
CCOC(=O)C1CCCN(C(=O)Cc2c(C(=O)O)[nH]c3ccccc23)C1 (centres undefined)	TAAR1 agonist 39
Nc1nonc1N/N=C\c1ccccc1	TAAR1 agonist 40.8
CN(C)CCN(C(=O)/C=C/c1cccs1)c1nc2ccc(Br)cc2s1	TAAR1 antagonist 56
OC(COc1ccccc1F)CN1CCC(Cc2ccccc2)CC1 (centres undefined)	none
CC(C)(C)OC(=O)[C@H](Cc1ccccc1)NC(=O)c1nc[nH]c1C(=O)N1CCN(C(=O)OC(C)(C)C)CC1	none
COc1ccc(-c2csc(NC(=S)NC(=O)c3cccs3)n2)cc1OC	TAAR1 antagonist 49.6 (no result: OXTR potentiate, OXTR agonist, V1R ag counter)
O=C(Nc1nc2ccccc2s1)c1ccc2sc([C@H]3C[C@H](O)[C@@H](CO)O3)nc2c1	TAAR1 antagonist 50 (no result: OXTR potentiate, OXTR agonist, V1R ag counter)
OC1(c2ccc(F)cc2)CSC(=Nc2cccnc2)N1Cc1ccco1 (centres undefined)	none
C[C@H](O)[C@@H]1C(=O)N2CCc3c([nH]c4c(-c5ccc6c(c5)OCO6)cccc34)[C@@H]2C[C@@H]1N(C)C(=O)NC1CCCCC1	none (no result: OXTR potentiate, OXTR agonist, V1R ag counter)
Cc1ccc(N2CC(C(=O)NC3CCCCCC3)CC2=O)cc1 (centres undefined)	none (no result: OXTR potentiate, OXTR agonist, V1R ag counter)
Cc1c(CN2CCC(C(=O)Nc3cccc(-c4cccc(Cl)c4)c3)CC2)cnn1C	none
COc1ccc(/C=C2\C(=O)NC(=S)N2C(=O)c2ccc(F)cc2)cc1	OXTR agonist 20, V1R ag counter 22
CCn1c(-c2ccc(OC)c(OC)c2)n[nH]c1=S	none
CC(=O)Nc1ccc(-n2cnnn2)cc1	none
O=C(Nc1cccc([N+](=O)[O-])c1)c1ccccc1	none
